Results taken from publication PMC10413468 (ACS Omega, 2023).

What was measured:
[1] = system: 2C6 (human embryonic pancreas normal) cells; assay: MTT cytotoxicity assay, 2C6; format: cell-based; conditions: read-out: IC50 2C6 (normal), pancreas, 48 h, mean ± SD
Procedure, shortened: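 2C6 pancreas normal cells kept in Ham F10 with 10% newborn calf serum, 5% FBS, 2.5% horse serum and penicillin/streptomycin at 37 °C, 5% CO2. Seeded at 1 × 10^4 cells/well. Exposed 48 h to dicopper complexes (1–400 or 1–1000 μM) or cisplatin (0.1–20 μM); medium-only controls. PBS rinses, MTT 0.5 mg mL–1 for 3 h, DMSO solubilisation. IC50 from viability vs log[conc]; ≥3 repeats, mean ± SD.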

[2] = system: PK-59 (pancreas cancer) cells; assay: MTT cytotoxicity assay, PK-59; format: cell-based, human
Procedure, shortened: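 PK-59 pancreas cancer cells cultured in RPMI 1640 with 10% FBS and penicillin/streptomycin (37 °C, humidified 5% CO2). 1 × 10^4 cells/well exposed 48 h to dicopper complexes (1–400 or 1–1000 μM) or cisplatin (0.1–20 μM). After PBS rinses, MTT 0.5 mg mL–1 for 3 h, then DMSO. IC50 from viability vs log[conc]; ≥3 repeats, mean ± SD. SF = IC50(2C6)/IC50(PK-59).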

[3] = system: HeLa (human cervical cancer) cells; assay: MTT cytotoxicity assay, HeLa; format: cell-based; conditions: read-out: IC50 HeLa (cancer), cervical, 48 h, mean ± SD
Procedure, shortened: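 HeLa cervical cancer cells maintained in high-glucose D-MEM with 10% FBS and penicillin/streptomycin at 37 °C, 5% CO2. 1 × 10^4 cells/well incubated 48 h with dicopper complexes (1–400 or 1–1000 μM) or cisplatin (0.1–20 μM); blank and control wells got medium only. PBS wash, MTT (0.5 mg mL–1, 3 h), formazan dissolved in DMSO. IC50 from viability vs log[conc]; ≥3 repeats, mean ± SD.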

[4] = system: A549 (human lung cancer) cells; assay: MTT cytotoxicity assay, A549; format: cell-based
Procedure, shortened: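 A549 lung cancer cells grown in low-glucose DMEM with 10% FBS and penicillin/streptomycin (37 °C, 5% CO2). Plated at 1 × 10^4 cells/well. Treated 48 h with dicopper complexes (1–400 or 1–1000 μM) or cisplatin (0.1–20 μM). Wells rinsed with PBS, then MTT 0.5 mg mL–1 for 3 h and DMSO. IC50 from viability vs log[conc]; ≥3 repeats, mean ± SD. SF = IC50(WI-38)/IC50(A549).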

[5] = system: WI-38 (human lung fibroblast normal) cells; assay: MTT cytotoxicity assay, WI-38; format: cell-based; conditions: read-out: IC50 WI-38 (normal), lung, 48 h, mean ± SD
Procedure, shortened: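 WI-38 lung fibroblast normal cells grown in Eagle's MEM with 10% FBS and penicillin/streptomycin at 37 °C, 5% CO2. 1 × 10^4 cells/well given dicopper complexes (1–400 or 1–1000 μM) or cisplatin (0.1–20 μM) for 48 h; medium-only controls. PBS rinses, MTT 0.5 mg mL–1 for 3 h, DMSO solubilisation. IC50 from viability vs log[conc]; ≥3 repeats, mean ± SD.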

N.N.[Cl][Pt][Cl] [cisplatin]
IC50 [1]: 1.15 ± 0.08 µM
SF (selectivity factor), pancreas ([2]; (IC50 of normal cells)/(IC50 of cancer cells), 2C6/PK-59, 48 h): 0.6
IC50 ([2]; read-out: IC50 PK-59 (cancer), pancreas, MTT assay, 48 h, mean ± SD): 2.01 ± 0.02 µM
IC50 [3]: 0.93 ± 0.01 µM
SF (selectivity factor), lung ([4]; (IC50 of normal cells)/(IC50 of cancer cells), WI-38/A549, 48 h): 2.5
IC50 ([4]; read-out: IC50 A549 (cancer), lung, MTT assay, 48 h, mean ± SD): 1.83 ± 0.03 µM
IC50 [5]: 4.55 ± 0.03 µM
